# Assay results: ChEMBL document CHEMBL3352175, “2',6'-Dihalostyrylanilines, pyridines, and pyrimidines for the inhibition of the catalytic subunit of methionine S-adenosyltransferase-2” (J Med Chem, 2014)
# pIC50: −log10 of the molar value. The source made the active and inactive calls. The rule behind the calls is not given here.
# Molecular target: S-adenosylmethionine synthase isoform type-2 (Homo sapiens) (UniProt P31153)
# Experiment: Inhibition of recombinant His-tagged MAT2A (unknown origin) using L-methionine and ATP at 30 uM
# Settings: not given
# Outline: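 Purified His-tagged MAT2A holoenzyme (3 μg) preincubated with compound (30 μM final) 10 min at room temperature, then given L-methionine (50 μM) and ATP (50 μM) in 50 mM Tris pH 8.0, 50 mM KCl, MgCl2; 25 min at room temperature. Released Pi measured by malachite green absorbance at 635 nm; triplicate; activity expressed relative to reference lead.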
# S-adenosylmethionine synthase isoform type-2 (Homo sapiens), sequence (P31153 whole entry, looked up, canonical isoform): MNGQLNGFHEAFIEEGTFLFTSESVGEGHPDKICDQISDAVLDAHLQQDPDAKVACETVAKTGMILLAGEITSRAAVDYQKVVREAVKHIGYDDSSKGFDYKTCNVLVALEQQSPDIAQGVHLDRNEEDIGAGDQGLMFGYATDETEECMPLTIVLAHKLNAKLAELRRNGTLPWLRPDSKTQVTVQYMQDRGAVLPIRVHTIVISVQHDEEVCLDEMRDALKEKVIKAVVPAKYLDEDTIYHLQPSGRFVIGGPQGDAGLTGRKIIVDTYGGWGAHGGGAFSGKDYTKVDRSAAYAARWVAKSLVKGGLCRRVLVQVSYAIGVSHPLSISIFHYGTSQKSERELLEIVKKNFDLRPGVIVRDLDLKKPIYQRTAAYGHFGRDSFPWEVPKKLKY
row,inhibition,SMILES
1,Active,CNc1ccc(/C=C/c2c(Cl)cccc2Cl)cc1
2,Active,CNc1ccc(/C=C/c2c(F)cccc2Cl)cn1
3,Active,CN(C)c1ccc(/C=C/c2c(F)cccc2Cl)cc1
4,Active,CN(C)c1ccc(/C=C/c2c(F)cccc2F)cc1
5,Active,CN(C)c1ccc(/C=C/c2c(Cl)cccc2Cl)nc1
6,Active,CNc1ccc(/C=C/c2c(F)cccc2F)cc1
7,Active,CN(C)c1ccc(/C=C/c2c(F)cccc2Cl)cn1
8,Active,CN(C)c1ccc(/C=C/c2c(F)cccc2Cl)nc1
9,Active,CN(C)c1ccc(/C=C/c2c(Cl)cccc2Cl)cc1
10,Active,CN(C)c1ccc(/C=C/c2c(Cl)cccc2Cl)cn1
11,Active,CN(C)c1ccc(/C=C/c2c(F)cccc2F)cn1
12,Active,CN(C)c1ccc(/C=C/c2c(F)cccc2F)nc1

# Second part, the molecule before the results:
row,SMILES,inhibition
1,CNc1ccc(/C=C/c2c(F)cccc2Cl)cc1,Active
2,CNc1ncc(/C=C/c2c(F)cccc2F)cn1,Active
3,CN(C)c1ncc(/C=C/c2c(F)cccc2F)cn1,Active

# Tested on: not listed separately
# Experiment: Antiproliferative activity against human LS 174T cells by cell viability analyzer
# Type: functional, cell-based
# Settings: LS174T
# Outline: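 LS174T colon cancer cells seeded at 3 × 10^4 cells/mL, treated next day with compounds at 1–300 nM (freshly made DMSO stocks diluted in buffer). Proliferation read by automated cell viability counting. Triplicate at each concentration; IC50 from concentration–response curves by nonlinear regression one-site fit.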
row,SMILES,pIC50
1,CNc1ccc(/C=C/c2c(Cl)cccc2Cl)cc1,7.30
2,CNc1ccc(/C=C/c2c(F)cccc2F)cn1,7.52
3,CNc1ccc(/C=C/c2c(F)cccc2Cl)cn1,8.40
4,CN(C)c1ccc(/C=C/c2c(F)cccc2Cl)cc1,7.72
5,CNc1ccc(/C=C/c2c(F)cccc2Cl)cc1,8.12
6,CNc1ncc(/C=C/c2c(F)cccc2F)cn1,< 6.70
7,CCNc1ccc(/C=C/c2c(F)cccc2F)cc1,6.70
8,CCNc1ccc(/C=C/c2c(F)cccc2F)cn1,7.50
9,CN(C)c1ncc(/C=C/c2c(F)cccc2Cl)cn1,< 6.70
10,CN(C)c1ccc(/C=C/c2c(F)cccc2F)cc1,7.57
11,CN(C)c1ccc(/C=C/c2c(Cl)cccc2Cl)nc1,7.23
12,CNc1ccc(/C=C/c2c(Cl)cccc2Cl)cn1,7.71
13,CNc1ncc(/C=C/c2c(F)cccc2Cl)cn1,< 6.70
14,CNc1ccc(/C=C/c2c(F)cccc2F)cc1,8.12
15,CCNc1ncc(/C=C/c2c(F)cccc2F)cn1,< 6.70
16,CN(C)c1ccc(/C=C/c2c(F)cccc2Cl)cn1,8.33
17,CN(C)c1ccc(/C=C/c2c(F)cccc2Cl)nc1,7.69
18,CN(C)c1ccc(/C=C/c2c(Cl)cccc2Cl)cc1,6.67
19,CNc1ncc(/C=C/c2c(Cl)cccc2Cl)cn1,< 6.70
20,CN(C)c1ncc(/C=C/c2c(F)cccc2F)cn1,< 6.70
21,CN(C)c1ncc(/C=C/c2c(Cl)cccc2Cl)cn1,< 6.70
22,CN(C)c1ccc(/C=C/c2c(Cl)cccc2Cl)cn1,7.52
23,CN(C)c1ccc(/C=C/c2c(F)cccc2F)cn1,7.88
24,CN(C)c1ccc(/C=C/c2c(F)cccc2F)nc1,7.24

# Molecular target: Voltage-gated inwardly rectifying potassium channel KCNH2 (Homo sapiens, UniProt Q12809)
# Experiment: Inhibition of human ERG over-expressed in HEK293 cell membrane by [3H]dofetilide binding assay
# Type: cell membranes
# Settings: not given
# Voltage-gated inwardly rectifying potassium channel KCNH2, sequence (Q12809 whole entry): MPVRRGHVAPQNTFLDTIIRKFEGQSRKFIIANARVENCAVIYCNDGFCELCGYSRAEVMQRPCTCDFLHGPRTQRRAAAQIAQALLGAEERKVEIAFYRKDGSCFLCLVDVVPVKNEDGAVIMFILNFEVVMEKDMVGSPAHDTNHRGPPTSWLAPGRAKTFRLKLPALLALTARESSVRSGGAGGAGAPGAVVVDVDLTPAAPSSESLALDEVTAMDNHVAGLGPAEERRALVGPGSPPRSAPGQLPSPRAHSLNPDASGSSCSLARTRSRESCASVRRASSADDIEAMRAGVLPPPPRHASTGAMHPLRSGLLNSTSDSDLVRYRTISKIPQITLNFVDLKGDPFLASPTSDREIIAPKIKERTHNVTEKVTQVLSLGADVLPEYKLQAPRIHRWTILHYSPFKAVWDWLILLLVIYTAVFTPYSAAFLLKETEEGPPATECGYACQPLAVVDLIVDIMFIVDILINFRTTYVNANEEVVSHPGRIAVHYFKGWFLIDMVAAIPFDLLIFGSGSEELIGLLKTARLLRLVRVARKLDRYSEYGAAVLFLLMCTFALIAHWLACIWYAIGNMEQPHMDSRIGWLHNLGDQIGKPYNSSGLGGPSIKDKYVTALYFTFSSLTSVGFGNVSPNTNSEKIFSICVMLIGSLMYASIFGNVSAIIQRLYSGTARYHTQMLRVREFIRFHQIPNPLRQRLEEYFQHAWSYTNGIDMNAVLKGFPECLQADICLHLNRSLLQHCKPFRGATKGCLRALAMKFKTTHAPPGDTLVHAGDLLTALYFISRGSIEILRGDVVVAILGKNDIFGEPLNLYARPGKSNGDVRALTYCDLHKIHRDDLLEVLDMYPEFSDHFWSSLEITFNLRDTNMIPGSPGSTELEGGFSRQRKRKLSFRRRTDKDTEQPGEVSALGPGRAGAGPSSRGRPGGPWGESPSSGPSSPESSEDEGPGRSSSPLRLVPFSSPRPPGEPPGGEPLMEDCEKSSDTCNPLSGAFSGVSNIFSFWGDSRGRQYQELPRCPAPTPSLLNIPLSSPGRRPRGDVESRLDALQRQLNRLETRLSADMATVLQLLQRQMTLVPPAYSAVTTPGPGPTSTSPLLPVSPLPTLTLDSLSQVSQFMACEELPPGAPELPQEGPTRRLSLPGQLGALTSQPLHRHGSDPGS
row,SMILES,pIC50
1,CNc1ccc(/C=C/c2c(F)cccc2Cl)cn1,4.70
2,CNc1ccc(/C=C/c2c(F)cccc2Cl)cc1,4.30
3,CNc1ccc(/C=C/c2c(F)cccc2F)cc1,4.31
4,CN(C)c1ccc(/C=C/c2c(F)cccc2Cl)cn1,4.23
5,CN(C)c1ccc(/C=C/c2c(F)cccc2Cl)nc1,4.68
6,CN(C)c1ncc(/C=C/c2c(F)cccc2F)cn1,4.39
7,CN(C)c1ccc(/C=C/c2c(F)cccc2F)nc1,4.68

# Tested on: not listed separately
# Experiment: Ratio of IC50 for human ERG to IC50 for inhibition of human LS174T cell proliferation
# Settings: not given
row,SMILES,Ratio IC50
1,CNc1ccc(/C=C/c2c(F)cccc2Cl)cn1,5000
2,CNc1ccc(/C=C/c2c(F)cccc2Cl)cc1,6600
3,CNc1ccc(/C=C/c2c(F)cccc2F)cc1,6500
4,CN(C)c1ccc(/C=C/c2c(F)cccc2Cl)cn1,12700
5,CN(C)c1ccc(/C=C/c2c(F)cccc2Cl)nc1,1000
6,CN(C)c1ncc(/C=C/c2c(F)cccc2F)cn1,500
7,CN(C)c1ccc(/C=C/c2c(F)cccc2F)nc1,400
